Assay results from ChEMBL document CHEMBL1142895, “Discovery of a new insecticide lead by optimizing a target-diverse scaffold: tetrazolinone derivatives” (2007).
Calls of active or inactive are those of the source. The calls are words filed in the database; no cut-off is given here.

Assays:
[1] = tested on: Brassica rapa subsp. oleifera; assay: Inhibition of root growth of Brassica campestris at 100 mg/L; format: functional
How it was run: (§1)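 Seeds of each species were grown in Petri dishes with 10 seeds per dish, at 28 °C, 70–80% RH, 16:8 h light:dark photoperiod and 3000 lx light for 5 days. Root and stem lengths were measured for the 10 seeds and averaged. Each test and its controls were run in three replicates, and the data were given probit analysis.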

[2] = tested on: Radish; assay: Inhibition of root growth of Raphanus sativus at 100 mg/L; format: functional; how it was run: as §1
[3] = tested on: Triticum aestivum; assay: Herbicidal activity against Triticum aestivum at 450 g ai/ha in greenhouse in vivo test; format: functional, organism-based
[4] = tested on: Radish; assay: Inhibition of stem growth of Raphanus sativus at 100 mg/L; format: functional; how it was run: as §1
[5] = tested on: Cucumis sativus; assay: Inhibition of stem growth of Cucumis sativus at 100 mg/L; format: functional; how it was run: as §1
[6] = tested on: Radish; assay: Herbicidal activity against Raphanus sativus at 450 g ai/ha in greenhouse in vivo test; format: functional, organism-based
[7] = tested on: Echinochloa crus-galli; assay: Inhibition of root growth of Echinochloa crus-galli at 100 mg/L; format: functional; how it was run: as §1
[8] = tested on: Sorghum bicolor; assay: Herbicidal activity against Sorghum bicolor at 450 g ai/ha in greenhouse in vivo test; format: functional, organism-based
[9] = tested on: Echinochloa crus-galli; assay: Herbicidal activity against Echinochloa crus-galli at 450 g ai/ha in greenhouse in vivo test; format: functional, organism-based
[10] = tested on: Echinochloa crus-galli; assay: Inhibition of stem growth of Echinochloa crus-galli at 100 mg/L; format: functional; how it was run: as §1
[11] = tested on: Aphis; assay: Insecticidal activity against Aphis medicagini at 250 mg/L; format: functional
How it was run: (§2)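 Groups of 10 of each species were placed in glass Petri dishes and sprayed with test solution using a Potter sprayer. After air-drying, they were held under normal rearing conditions. Mortality at 72 h was taken from the number and size of live larvae relative to untreated controls.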

[12] = tested on: Cucumis sativus; assay: Inhibition of root growth of Cucumis sativus at 100 mg/L; format: functional; how it was run: as §1
[13] = tested on: Cucumis sativus; assay: Herbicidal activity against Cucumis sativus at 450 g ai/ha in greenhouse in vivo test; format: functional, organism-based
[14] = tested on: Sorghum bicolor; assay: Inhibition of stem growth of Sorghum bicolor at 100 mg/L; format: functional; how it was run: as §1
[15] = tested on: Brassica rapa subsp. oleifera; assay: Herbicidal activity against Brassica campestris at 450 g ai/ha in greenhouse in vivo test; format: functional, organism-based
[16] = tested on: Tetranychus cinnabarinus; assay: Insecticidal activity against Tetranychus cinnabarinus at 250 mg/L; format: functional; how it was run: as §2
[17] = tested on: Brassica rapa subsp. oleifera; assay: Inhibition of stem growth of Brassica campestris at 100 mg/L; format: functional; how it was run: as §1
[18] = tested on: Sorghum bicolor; assay: Inhibition of root growth of Sorghum bicolor at 100 mg/L; format: functional; how it was run: as §1
[19] = tested on: Triticum aestivum; assay: Inhibition of root growth of Triticum aestivum at 100 mg/L; format: functional; how it was run: as §1
[20] = tested on: Triticum aestivum; assay: Inhibition of stem growth of Triticum aestivum at 100 mg/L; format: functional; how it was run: as §1

Compound | inhibition at 100 µg/mL [1] [%] | inhibition at 100 µg/mL [2] [%] | Activity [3] | inhibition at 100 µg/mL [4] [%] | inhibition at 100 µg/mL [5] [%] | Activity [6] | inhibition at 100 µg/mL [7] [%] | Activity [8] | Activity [9] | inhibition at 100 µg/mL [10] [%] | Activity [11] [%] | inhibition at 100 µg/mL [12] [%] | Activity [13] | inhibition at 100 µg/mL [14] [%] | Activity [15] | Activity [16] [%] | inhibition at 100 µg/mL [17] [%] | inhibition at 100 µg/mL [18] [%] | inhibition at 100 µg/mL [19] [%] | inhibition at 100 µg/mL [20] [%]
O=c1n(Cc2cccc(F)c2)nnn1-c1ccc(Cl)cc1 | 0 | 0 | inactive | 0 | 30 | inactive | 70 | inactive | inactive | 0 | 0 | 50 | inactive | 0 | inactive | 5.7 | 0 | 0 | 40 | 40
C=CCn1nnn(-c2ccc(Cl)cc2)c1=O | 50 | 80 | inactive | 80 | 30 | inactive | 0 | inactive | inactive | 50 | 3.3 | 40 | inactive | 60 | inactive | 4.3 | 50 | 60 | 80 | 80
CSc1nnc(Cn2nnn(-c3ccc(Cl)cc3)c2=O)s1 | 0 | 50 | inactive | 50 | 60 | inactive | 30 | inactive | inactive | 0 | 5.7 | 40 | inactive | 40 | inactive | 0 | 70 | 60 | 60 | 50
CCOC(=O)C(C)Sc1nnc(Cn2nnn(-c3ccc(Cl)cc3)c2=O)s1 (stereo not given) | 85 | 80 | inactive | 50 | 60 | inactive | 50 | inactive | inactive | 40 | 0 | 60 | inactive | 70 | inactive | 0 | 80 | 80 | 70 | 50
COc1cc(-n2nnn(C)c2=O)c(Cl)cc1Cl | 0 | 0 | inactive | 0 | 60 | inactive | 30 | inactive | inactive | 30 | 0 | 60 | inactive | 30 | inactive | 100 | 0 | 70 | 70 | 50
O=c1c(Cn2nnn(-c3ccc(Cl)cc3)c2=O)coc2ccccc12 | 0 | 0 | inactive | 0 | 0 | inactive | 0 | inactive | inactive | 0 | 1.7 | 0 | inactive | 0 | inactive | 100 | 0 | 0 | 0 | 30
CCOC(=O)CSc1nnc(Cn2nnn(-c3ccc(Cl)cc3)c2=O)s1 | 70 | 70 | inactive | 60 | 30 | inactive | 0 | inactive | inactive | 0 | 0 | 50 | inactive | 50 | inactive | 80 | 50 | 30 | 50 | 60
Cc1cccc(Cn2nnn(-c3ccc(Cl)cc3)c2=O)c1 | 80 | 80 | inactive | 70 | 0 | inactive | 0 | inactive | inactive | 0 | 8.3 | 0 | inactive | 0 | inactive | 4.3 | 90 | 0 | 0 | 0
CCOC(=O)CSc1nnc(Cn2nnn(-c3ccc(Cl)cc3)c2=O)o1 | 50 | 50 | inactive | 0 | 0 | inactive | 0 | inactive | inactive | 0 | 0 | 0 | inactive | 0 | inactive | 2.9 | 60 | 0 | 0 | 0
C=CCSc1nnc(Cn2nnn(-c3ccc(Cl)cc3)c2=O)o1 | 80 | 60 | inactive | 60 | 50 | inactive | 0 | inactive | inactive | 0 | 5 | 60 | inactive | 0 | inactive | 96.8 | 70 | 0 | 0 | 0
